Assay results reported in ChEMBL document CHEMBL4477204, “Tetrahydroisoquinoline-Derived Urea and 2,5-Diketopiperazine Derivatives as Selective Antagonists of the Transient Receptor Potential Melastatin 8 (TRPM8) Channel Receptor and Antiprostate Cancer Agents” (J Med Chem, 2016).
Activity calls are given as the source filed them. The rule behind the calls is not given here.

Assays:
[1] = biological target: Transient receptor potential cation channel subfamily M member 8 (Rattus norvegicus, UniProt Q8R455); assay: Agonist activity at recombinant rat TRPM8 expressed in HEK293 cells assessed as increase in intracellular calcium accumulation by Fluo-4-AM probe-based spectrofluorimetric assay; format: cell-based; conditions: hek293
How it was run: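 HEK-293 cells stably expressing rat TRPM8 were loaded with Fluo-4-AM (4 µM, 0.02% Pluronic F-127) for 1 h at 25 °C in serum-free EMEM. They were then washed and suspended in Tyrode's buffer pH 7.4 in a stirred cuvette. [Ca2+]i fluorescence (ex 488/em 516 nm) was read before and after compound addition. Wild-type HEK-293 response was subtracted. Efficacy is expressed versus 4 µM ionomycin; EC50 comes from a sigmoidal fit.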

LNCaP [2] = assay: Induction of apoptosis in human LNCAP cells assessed as increase in caspase3/7 activity at 10 uM after 72 hrs by caspase-glo 3/7 chemiluminescence assay relative to control; format: functional
How it was run: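 LNCaP cells were cultured 72 h with 10 µM compound or vehicle, then washed with PBS. Caspase-Glo 3/7 reagent was added to 1×10^4 cells/assay, incubated 1 h at room temperature in the dark, and luminescence was read. Vehicle blank was subtracted; runs were in triplicate. Camptothecin 0.1 µg/mL plus anti-Fas 0.2 µg/mL for 24 h served as the apoptosis reference.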

[3] = biological target: Transient receptor potential cation channel subfamily A member 1 (Rattus norvegicus, UniProt Q6RI86); assay: Antagonist activity at recombinant rat TRPA1 expressed in HEK293 cells assessed as inhibition of AITC-induced intracellular calcium accumulation preincubated for 5 mins followed by AITC addition by Fluo-4-AM probe-based spectrofluorimetric assay; format: cell-based
How it was run: (§1)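 HEK-293 cells stably expressing the listed TRP channel (human TRPV1; rat TRPM8, TRPA1, TRPV2, TRPV3 or TRPV4) were Fluo-4-AM loaded (4 µM, 1 h, 25 °C) and suspended in Tyrode's buffer pH 7.4. Compound was added 5 min before agonist: icilin 0.25 µM (TRPM8), capsaicin 0.1 µM (TRPV1), AITC 100 µM (TRPA1), LPC 3 µM (TRPV2), thymol 100 µM (TRPV3), 4α-PDD 1 µM (TRPV4). Agonist alone was taken as 100%. IC50 from sigmoidal fit, at least triplicate.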

[4] = biological target: T1, Heat sensitive channel TRPV3 (Rattus norvegicus, UniProt Q4QYD9); assay: Antagonist activity at recombinant rat TRPV3 expressed in HEK293 cells assessed as inhibition of thymol-induced intracellular calcium accumulation preincubated for 5 mins followed by thymol addition by Fluo-4-AM probe-based spectrofluorimetric assay; format: cell-based; how it was run: as §1
T1 sequence (Q4QYD9 whole entry): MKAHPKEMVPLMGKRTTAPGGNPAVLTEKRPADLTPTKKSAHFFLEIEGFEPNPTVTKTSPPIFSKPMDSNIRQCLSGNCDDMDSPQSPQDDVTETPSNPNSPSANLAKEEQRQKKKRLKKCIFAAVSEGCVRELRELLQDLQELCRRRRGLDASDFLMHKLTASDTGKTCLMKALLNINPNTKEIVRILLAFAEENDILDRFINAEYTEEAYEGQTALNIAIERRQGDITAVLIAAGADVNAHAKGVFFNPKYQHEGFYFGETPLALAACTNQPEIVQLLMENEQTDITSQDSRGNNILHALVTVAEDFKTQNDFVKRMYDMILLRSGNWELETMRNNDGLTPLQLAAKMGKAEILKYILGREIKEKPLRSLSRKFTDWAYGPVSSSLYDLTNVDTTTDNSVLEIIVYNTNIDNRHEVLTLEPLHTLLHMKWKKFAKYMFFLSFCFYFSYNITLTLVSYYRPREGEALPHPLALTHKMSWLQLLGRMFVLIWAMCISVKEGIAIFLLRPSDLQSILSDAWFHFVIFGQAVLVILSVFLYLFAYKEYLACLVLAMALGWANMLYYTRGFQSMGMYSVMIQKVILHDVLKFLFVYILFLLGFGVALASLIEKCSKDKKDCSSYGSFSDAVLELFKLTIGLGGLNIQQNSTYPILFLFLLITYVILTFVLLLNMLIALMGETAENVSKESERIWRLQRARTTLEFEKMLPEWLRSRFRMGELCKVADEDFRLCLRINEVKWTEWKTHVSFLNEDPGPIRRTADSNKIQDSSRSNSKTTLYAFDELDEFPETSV

[5] = biological target: T2, Transient receptor potential cation channel subfamily V member 2 (Rattus norvegicus) (UniProt Q9WUD2); assay: Antagonist activity at recombinant rat TRPV2 expressed in HEK293 cells assessed as inhibition of LPC-induced intracellular calcium accumulation up to 10 uM preincubated for 5 mins followed by LPC addition by Fluo-4-AM probe-based spectrofluorimetric assay; format: cell-based; how it was run: as §1
T2 sequence (whole entry): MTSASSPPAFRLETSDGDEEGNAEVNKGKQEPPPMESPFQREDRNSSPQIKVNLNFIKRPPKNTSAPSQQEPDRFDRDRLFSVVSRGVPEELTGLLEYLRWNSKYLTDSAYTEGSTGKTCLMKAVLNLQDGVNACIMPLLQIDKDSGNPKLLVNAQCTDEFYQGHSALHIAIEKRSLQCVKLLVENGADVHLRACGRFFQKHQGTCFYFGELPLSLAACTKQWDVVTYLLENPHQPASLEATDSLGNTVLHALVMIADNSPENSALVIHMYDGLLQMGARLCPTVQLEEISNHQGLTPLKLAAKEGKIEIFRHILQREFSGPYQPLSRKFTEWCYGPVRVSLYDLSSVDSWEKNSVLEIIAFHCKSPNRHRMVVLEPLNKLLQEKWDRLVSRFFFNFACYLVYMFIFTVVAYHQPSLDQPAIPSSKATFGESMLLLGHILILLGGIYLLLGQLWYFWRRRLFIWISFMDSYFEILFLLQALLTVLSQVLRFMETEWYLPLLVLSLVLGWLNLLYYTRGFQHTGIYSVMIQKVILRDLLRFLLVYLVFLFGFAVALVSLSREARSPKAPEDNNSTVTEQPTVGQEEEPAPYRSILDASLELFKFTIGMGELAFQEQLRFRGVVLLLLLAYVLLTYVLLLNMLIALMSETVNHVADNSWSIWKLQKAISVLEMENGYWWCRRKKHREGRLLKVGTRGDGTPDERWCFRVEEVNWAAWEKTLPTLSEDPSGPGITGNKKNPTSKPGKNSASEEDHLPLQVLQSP

in vitro = conditions: C57BL/6, mouse, liver microsomes
LNCaP [6] = assay: Cytotoxicity against human LNCAP cells assessed as reduction in cell viability by measuring fluorescence gated cells at 10 uM after 72 hrs by CBNF assay (reference value: 83.3%); format: functional
CWR22R = assay: Cytotoxicity against human 22Rv1 cells assessed as reduction in cell viability by measuring fluorescence gated cells at 10 uM after 72 hrs by CBNF assay (reference value: 81.3%); format: functional
[7] = Cytotoxicity against human PNT1A cells assessed as reduction in cell viability by measuring fluorescence gated cells at 10 uM after 72 hrs by CBNF assay (reference value: 94.1%); format: cell-based; conditions: read-out: Activity

Sequence of Transient receptor potential cation channel subfamily A member 1 (Q6RI86 whole entry): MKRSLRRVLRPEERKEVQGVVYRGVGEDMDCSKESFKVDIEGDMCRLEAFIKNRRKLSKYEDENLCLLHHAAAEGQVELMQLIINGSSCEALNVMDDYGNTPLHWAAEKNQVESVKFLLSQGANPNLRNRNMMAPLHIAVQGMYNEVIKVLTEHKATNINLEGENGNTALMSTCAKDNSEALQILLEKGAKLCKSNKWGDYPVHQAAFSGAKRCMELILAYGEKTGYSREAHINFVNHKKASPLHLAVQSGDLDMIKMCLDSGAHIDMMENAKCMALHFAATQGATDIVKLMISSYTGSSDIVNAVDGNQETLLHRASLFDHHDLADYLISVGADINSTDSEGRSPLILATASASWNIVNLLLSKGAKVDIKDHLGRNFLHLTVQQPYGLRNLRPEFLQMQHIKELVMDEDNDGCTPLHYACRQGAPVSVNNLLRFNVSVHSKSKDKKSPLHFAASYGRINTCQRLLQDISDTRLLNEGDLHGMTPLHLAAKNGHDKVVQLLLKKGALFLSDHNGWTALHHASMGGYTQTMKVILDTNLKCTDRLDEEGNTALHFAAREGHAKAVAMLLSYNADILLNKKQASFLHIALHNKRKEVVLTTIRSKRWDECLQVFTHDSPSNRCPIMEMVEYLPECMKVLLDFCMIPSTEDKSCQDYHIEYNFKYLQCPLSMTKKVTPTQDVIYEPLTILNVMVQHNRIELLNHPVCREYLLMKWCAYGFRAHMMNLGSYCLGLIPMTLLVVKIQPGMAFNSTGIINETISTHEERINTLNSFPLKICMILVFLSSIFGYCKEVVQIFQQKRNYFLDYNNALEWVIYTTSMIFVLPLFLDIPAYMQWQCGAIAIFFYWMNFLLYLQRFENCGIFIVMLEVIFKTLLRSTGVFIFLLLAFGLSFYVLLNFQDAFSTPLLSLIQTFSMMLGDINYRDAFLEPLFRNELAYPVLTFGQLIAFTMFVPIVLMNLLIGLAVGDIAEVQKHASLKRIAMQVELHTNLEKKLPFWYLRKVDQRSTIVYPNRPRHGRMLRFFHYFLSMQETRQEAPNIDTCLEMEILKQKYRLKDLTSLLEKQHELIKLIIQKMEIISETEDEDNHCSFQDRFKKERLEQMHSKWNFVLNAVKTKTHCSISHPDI
Sequence of Transient receptor potential cation channel subfamily M member 8 (Q8R455 whole entry): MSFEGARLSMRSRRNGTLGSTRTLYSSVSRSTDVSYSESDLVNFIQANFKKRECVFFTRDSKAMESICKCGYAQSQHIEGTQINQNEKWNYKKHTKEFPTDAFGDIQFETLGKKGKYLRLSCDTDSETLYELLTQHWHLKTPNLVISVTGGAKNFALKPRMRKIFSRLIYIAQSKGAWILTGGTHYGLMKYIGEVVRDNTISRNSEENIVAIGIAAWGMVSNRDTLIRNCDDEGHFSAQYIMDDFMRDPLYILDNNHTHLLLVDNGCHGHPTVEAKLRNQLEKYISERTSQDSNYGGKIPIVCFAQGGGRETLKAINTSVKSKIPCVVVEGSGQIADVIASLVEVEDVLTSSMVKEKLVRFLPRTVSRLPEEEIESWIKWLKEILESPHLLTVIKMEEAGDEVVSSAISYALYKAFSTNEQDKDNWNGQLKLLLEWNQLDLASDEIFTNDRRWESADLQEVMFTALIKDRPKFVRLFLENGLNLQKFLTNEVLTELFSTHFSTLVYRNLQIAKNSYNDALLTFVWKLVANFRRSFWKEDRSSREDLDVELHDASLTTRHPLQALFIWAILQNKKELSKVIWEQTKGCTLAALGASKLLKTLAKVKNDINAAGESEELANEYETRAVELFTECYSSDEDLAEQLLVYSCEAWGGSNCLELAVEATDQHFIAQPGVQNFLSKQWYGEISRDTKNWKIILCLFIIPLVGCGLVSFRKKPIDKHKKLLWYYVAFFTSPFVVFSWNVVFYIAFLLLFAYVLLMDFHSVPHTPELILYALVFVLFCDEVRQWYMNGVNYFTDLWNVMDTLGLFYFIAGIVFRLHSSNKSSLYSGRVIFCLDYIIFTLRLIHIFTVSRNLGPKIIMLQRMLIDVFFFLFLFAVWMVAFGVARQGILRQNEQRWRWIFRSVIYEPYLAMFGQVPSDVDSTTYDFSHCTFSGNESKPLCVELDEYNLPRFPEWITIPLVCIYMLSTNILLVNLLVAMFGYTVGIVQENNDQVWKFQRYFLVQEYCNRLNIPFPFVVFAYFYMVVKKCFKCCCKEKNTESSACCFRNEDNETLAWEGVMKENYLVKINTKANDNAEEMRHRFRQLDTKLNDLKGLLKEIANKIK

| EC50 [1] | IC50 [3] | IC50 [4] | inhibition [5] | CLint scaled at 1 h, 3 µM (in vitro) | SMILES | Activity (LNCaP [2]) | Activity (LNCaP [6]) | Activity (CWR22R) | viability at 72 h, 10 µM [7] |
| --- | --- | --- | --- | --- | --- | --- | --- | --- | --- |
| Not Active | 14.2 µM | 34.3 µM | inactive | 15.6 mL/min/kg | COc1cc(/C=C2\NC(=O)[C@@H]3Cc4c(OC)c(C)c(OC)c(OC)c4[C@@H](c4ccccc4)N3C2=O)c(OC)c(C)c1OC | 200% | – | – | – |
| Not Active | 10 µM | > 100 µM | inactive | – | COc1cc2c(cc1OC)[C@H](c1ccccc1)N(C(=O)N1CCc3cc(OC)c(OC)cc3[C@@H]1c1ccccc1)CC2 (racemic) | 220% | – | – | – |
| Not Active | 16.4 µM | 72.9 µM | inactive | 75.2 mL/min/kg | COc1cc2c(cc1OC)[C@H](c1ccc(F)cc1)N(C(=O)N1CCc3cc(OC)c(OC)cc3[C@@H]1c1ccc(F)cc1)CC2 (racemic) | 198% | 54.4% | 82.2% | 92.7% |
| Not Active | 23.9 µM | > 100 µM | inactive | – | COc1cc2c(cc1OC)[C@H](c1ccc(Cl)cc1)N(C(=O)N1CCc3cc(OC)c(OC)cc3[C@@H]1c1ccc(Cl)cc1)CC2 (racemic) | 190% | – | – | – |
